Test results published in ChEMBL document CHEMBL1149538, “A high-throughput assay for O-GlcNAc transferase detects primary sequence preferences in peptide substrates” (Bioorg Med Chem Lett, 2007).
Where a SMILES comes first, the peptide text is derived from it.

biological target: T1, UDP-N-acetylglucosamine--peptide N-acetylglucosaminyltransferase 110 kDa subunit (Homo sapiens) (UniProt O15294); experiment: Binding affinity to human OGT expressed in Escherichia coli […] cells assessed as alpha-FLAG-HRP activity relative to alpha-A-crystallin peptide by azido-ELISA; conditions: BL21-DE3
T1 sequence (whole entry): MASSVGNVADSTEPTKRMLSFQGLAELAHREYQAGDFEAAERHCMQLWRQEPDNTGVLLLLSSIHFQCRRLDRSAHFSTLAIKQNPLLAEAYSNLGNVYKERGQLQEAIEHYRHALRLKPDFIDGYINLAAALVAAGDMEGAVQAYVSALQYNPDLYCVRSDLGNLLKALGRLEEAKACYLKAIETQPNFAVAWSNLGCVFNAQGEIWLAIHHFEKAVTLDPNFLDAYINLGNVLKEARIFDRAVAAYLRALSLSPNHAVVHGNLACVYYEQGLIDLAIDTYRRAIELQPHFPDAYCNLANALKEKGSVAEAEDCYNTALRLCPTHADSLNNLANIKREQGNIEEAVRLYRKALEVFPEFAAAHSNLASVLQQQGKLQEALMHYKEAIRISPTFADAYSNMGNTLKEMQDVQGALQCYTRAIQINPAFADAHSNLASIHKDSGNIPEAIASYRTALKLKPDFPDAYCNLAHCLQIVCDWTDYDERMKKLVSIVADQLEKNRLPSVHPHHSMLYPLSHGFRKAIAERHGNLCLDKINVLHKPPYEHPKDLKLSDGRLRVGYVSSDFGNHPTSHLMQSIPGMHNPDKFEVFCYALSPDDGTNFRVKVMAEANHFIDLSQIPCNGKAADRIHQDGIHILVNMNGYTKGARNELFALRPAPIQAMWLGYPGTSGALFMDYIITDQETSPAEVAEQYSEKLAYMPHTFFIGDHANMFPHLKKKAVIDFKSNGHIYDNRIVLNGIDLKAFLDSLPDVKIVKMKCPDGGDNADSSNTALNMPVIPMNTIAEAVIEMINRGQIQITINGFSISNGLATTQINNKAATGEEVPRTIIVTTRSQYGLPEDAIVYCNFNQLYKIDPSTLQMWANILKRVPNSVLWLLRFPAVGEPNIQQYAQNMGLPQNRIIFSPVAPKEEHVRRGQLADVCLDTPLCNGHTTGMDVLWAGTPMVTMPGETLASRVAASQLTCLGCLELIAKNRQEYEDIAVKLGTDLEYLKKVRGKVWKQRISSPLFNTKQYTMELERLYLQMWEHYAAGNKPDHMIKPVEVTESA
Procedure, shortened: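 Biotinylated peptides are reacted at saturating levels with Ni-column-purified human OGT from E. coli BL21(DE3), plus UDP-GlcNAz 62.5 μM, MgCl2 12.5 μM and β-mercaptoethanol 1 mM, for 4 h at 37 °C. Reactions are stopped with pH 4.5 sodium acetate and captured on NeutrAvidin. Product is tagged with phosphine-FLAG, detected by anti-FLAG-HRP/TMB at A450, normalized to the parent peptide after Ala-peptide background subtraction. Data are from 3 experiments, each in triplicate.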

Compound | Activity
CC(C)[C@H](NC(=O)[C@@H]1CCCN1C(=O)[C@H](C)NC(=O)[C@H](C)N)C(=O)N[C@@H](CO)C(=O)N[C@@H](CCCNC(=N)N)C(=O)N[C@@H](CCC(=O)O)C(=O)N[C@@H](CCC(=O)O)C(=O)N[C@@H](CCCCN)C(=O)O (H-AAPVSREEK-OH) | 0.4
CC(C)[C@H](NC(=O)[C@@H]1CCCN1C(=O)[C@H](CCC(=O)O)NC(=O)[C@H](C)N)C(=O)N[C@@H](CO)C(=O)N[C@@H](CCCNC(=N)N)C(=O)N[C@@H](CCC(=O)O)C(=O)N[C@@H](CCC(=O)O)C(=O)N[C@@H](CCCCN)C(=O)O (H-AEPVSREEK-OH) | 0.5
CC[C@H](C)[C@H](NC(=O)[C@H](C)N)C(=O)N[C@@H](C)C(=O)N[C@H](C(=O)N[C@@H](CO)C(=O)N[C@@H](CCCNC(=N)N)C(=O)N[C@@H](CCC(=O)O)C(=O)N[C@@H](CCC(=O)O)C(=O)N[C@@H](CCCCN)C(=O)O)C(C)C (H-AIAVSREEK-OH) | 0.1
CC[C@H](C)[C@H](NC(=O)[C@H](C)N)C(=O)N[C@@H](CCC(=O)O)C(=O)N[C@H](C(=O)N[C@@H](CO)C(=O)N[C@@H](CCCNC(=N)N)C(=O)N[C@@H](CCC(=O)O)C(=O)N[C@@H](CCC(=O)O)C(=O)N[C@@H](CCCCN)C(=O)O)C(C)C (H-AIEVSREEK-OH) | 0
CC[C@H](C)[C@H](NC(=O)[C@H](C)N)C(=O)N1CCC[C@H]1C(=O)N[C@@H](C)C(=O)N[C@@H](CO)C(=O)N[C@@H](CCCNC(=N)N)C(=O)N[C@@H](CCC(=O)O)C(=O)N[C@@H](CCC(=O)O)C(=O)N[C@@H](CCCCN)C(=O)O (H-AIPASREEK-OH) | 0.1
CC[C@H](C)[C@H](NC(=O)[C@H](C)N)C(=O)N1CCC[C@H]1C(=O)N[C@@H](CCC(=O)O)C(=O)N[C@@H](CO)C(=O)N[C@@H](CCCNC(=N)N)C(=O)N[C@@H](CCC(=O)O)C(=O)N[C@@H](CCC(=O)O)C(=O)N[C@@H](CCCCN)C(=O)O (H-AIPESREEK-OH) | 0.2
CC[C@H](C)[C@H](NC(=O)[C@@H]1CCCN1C(=O)[C@@H](NC(=O)[C@H](C)N)[C@@H](C)CC)C(=O)N[C@@H](CO)C(=O)N[C@@H](CCCNC(=N)N)C(=O)N[C@@H](CCC(=O)O)C(=O)N[C@@H](CCC(=O)O)C(=O)N[C@@H](CCCCN)C(=O)O (H-AIPISREEK-OH) | 0.3
CC[C@H](C)[C@H](NC(=O)[C@H](C)N)C(=O)N1CCC[C@H]1C(=O)N1CCC[C@H]1C(=O)N[C@@H](CO)C(=O)N[C@@H](CCCNC(=N)N)C(=O)N[C@@H](CCC(=O)O)C(=O)N[C@@H](CCC(=O)O)C(=O)N[C@@H](CCCCN)C(=O)O (H-AIPPSREEK-OH) | 0.1
CC[C@H](C)[C@H](NC(=O)[C@H](C)N)C(=O)N1CCC[C@H]1C(=O)N[C@@H](CCCNC(=N)N)C(=O)N[C@@H](CO)C(=O)N[C@@H](CCCNC(=N)N)C(=O)N[C@@H](CCC(=O)O)C(=O)N[C@@H](CCC(=O)O)C(=O)N[C@@H](CCCCN)C(=O)O (H-AIPRSREEK-OH) | 0
CC[C@H](C)[C@H](NC(=O)[C@H](C)N)C(=O)N1CCC[C@H]1C(=O)N[C@H](C(=O)N[C@@H](CO)C(=O)N[C@@H](C)C(=O)N[C@@H](CCC(=O)O)C(=O)N[C@@H](CCC(=O)O)C(=O)N[C@@H](CCCCN)C(=O)O)C(C)C (H-AIPVSAEEK-OH) | 0
CC[C@H](C)[C@H](NC(=O)[C@H](C)N)C(=O)N1CCC[C@H]1C(=O)N[C@H](C(=O)N[C@@H](CO)C(=O)N[C@@H](CCC(=O)O)C(=O)N[C@@H](CCC(=O)O)C(=O)N[C@@H](CCC(=O)O)C(=O)N[C@@H](CCCCN)C(=O)O)C(C)C (H-AIPVSEEEK-OH) | 0
CC[C@H](C)[C@H](NC(=O)[C@H](CO)NC(=O)[C@@H](NC(=O)[C@@H]1CCCN1C(=O)[C@@H](NC(=O)[C@H](C)N)[C@@H](C)CC)C(C)C)C(=O)N[C@@H](CCC(=O)O)C(=O)N[C@@H](CCC(=O)O)C(=O)N[C@@H](CCCCN)C(=O)O (H-AIPVSIEEK-OH) | 0.1
CC[C@H](C)[C@H](NC(=O)[C@H](C)N)C(=O)N1CCC[C@H]1C(=O)N[C@H](C(=O)N[C@@H](CO)C(=O)N1CCC[C@H]1C(=O)N[C@@H](CCC(=O)O)C(=O)N[C@@H](CCC(=O)O)C(=O)N[C@@H](CCCCN)C(=O)O)C(C)C (H-AIPVSPEEK-OH) | 0
CC[C@H](C)[C@H](NC(=O)[C@H](C)N)C(=O)N1CCC[C@H]1C(=O)N[C@H](C(=O)N[C@@H](CO)C(=O)N[C@@H](CCCNC(=N)N)C(=O)N[C@@H](C)C(=O)N[C@@H](CCC(=O)O)C(=O)N[C@@H](CCCCN)C(=O)O)C(C)C (H-AIPVSRAEK-OH) | 5
CC[C@H](C)[C@H](NC(=O)[C@H](C)N)C(=O)N1CCC[C@H]1C(=O)N[C@H](C(=O)N[C@@H](CO)C(=O)N[C@@H](CCCNC(=N)N)C(=O)N[C@@H](CCC(=O)O)C(=O)N[C@@H](C)C(=O)N[C@@H](CCCCN)C(=O)O)C(C)C (H-AIPVSREAK-OH) | 0.6
CC[C@H](C)[C@H](NC(=O)[C@H](C)N)C(=O)N1CCC[C@H]1C(=O)N[C@H](C(=O)N[C@@H](CO)C(=O)N[C@@H](CCCNC(=N)N)C(=O)N[C@@H](CCC(=O)O)C(=O)N[C@@H](CCC(=O)O)C(=O)N[C@@H](CCCCN)C(=O)O)C(C)C (H-AIPVSREEK-OH) | 1
CC[C@H](C)[C@H](NC(=O)[C@H](CCC(=O)O)NC(=O)[C@H](CCCNC(=N)N)NC(=O)[C@H](CO)NC(=O)[C@@H](NC(=O)[C@@H]1CCCN1C(=O)[C@@H](NC(=O)[C@H](C)N)[C@@H](C)CC)C(C)C)C(=O)N[C@@H](CCCCN)C(=O)O (H-AIPVSREIK-OH) | 0.1
CC[C@H](C)[C@H](NC(=O)[C@H](C)N)C(=O)N1CCC[C@H]1C(=O)N[C@H](C(=O)N[C@@H](CO)C(=O)N[C@@H](CCCNC(=N)N)C(=O)N[C@@H](CCC(=O)O)C(=O)N1CCC[C@H]1C(=O)N[C@@H](CCCCN)C(=O)O)C(C)C (H-AIPVSREPK-OH) | 0.3
CC[C@H](C)[C@H](NC(=O)[C@H](C)N)C(=O)N1CCC[C@H]1C(=O)N[C@H](C(=O)N[C@@H](CO)C(=O)N[C@@H](CCCNC(=N)N)C(=O)N[C@@H](CCC(=O)O)C(=O)N[C@@H](CCCNC(=N)N)C(=O)N[C@@H](CCCCN)C(=O)O)C(C)C (H-AIPVSRERK-OH) | 0.2
CC[C@H](C)[C@H](NC(=O)[C@H](C)N)C(=O)N1CCC[C@H]1C(=O)N[C@H](C(=O)N[C@@H](CO)C(=O)N[C@@H](CCCNC(=N)N)C(=O)N1CCC[C@H]1C(=O)N[C@@H](CCC(=O)O)C(=O)N[C@@H](CCCCN)C(=O)O)C(C)C (H-AIPVSRPEK-OH) | 4.7
CC[C@H](C)[C@H](NC(=O)[C@H](C)N)C(=O)N1CCC[C@H]1C(=O)N[C@H](C(=O)N[C@@H](CO)C(=O)N[C@@H](CCCNC(=N)N)C(=O)N[C@@H](CCCNC(=N)N)C(=O)N[C@@H](CCC(=O)O)C(=O)N[C@@H](CCCCN)C(=O)O)C(C)C (H-AIPVSRREK-OH) | 0.6
CC[C@H](C)[C@H](NC(=O)[C@H](C)N)C(=O)N[C@@H](CCCNC(=N)N)C(=O)N[C@H](C(=O)N[C@@H](CO)C(=O)N[C@@H](CCCNC(=N)N)C(=O)N[C@@H](CCC(=O)O)C(=O)N[C@@H](CCC(=O)O)C(=O)N[C@@H](CCCCN)C(=O)O)C(C)C (H-AIRVSREEK-OH) | 0.2
CC(C)[C@H](NC(=O)[C@@H]1CCCN1C(=O)[C@@H]1CCCN1C(=O)[C@H](C)N)C(=O)N[C@@H](CO)C(=O)N[C@@H](CCCNC(=N)N)C(=O)N[C@@H](CCC(=O)O)C(=O)N[C@@H](CCC(=O)O)C(=O)N[C@@H](CCCCN)C(=O)O (H-APPVSREEK-OH) | 0.1
